Data taken from ChEMBL document CHEMBL2177085 (J Med Chem, 2012).

Columns and labels:
[1] = Inhibition of angiogenesis in chick embryo model assessed as reduction in vessel growth at 26 nM incubated for 24 hrs; assay type: functional, Gallus gallus
How it was run: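 White leghorn eggs incubated at 37.5 °C, 62% humidity. At 70 h, albumen removed and shell windowed. From 75 h, 15 agarose pellets (from a 26 mM DMSO stock in 2% agarose; final concentration 26 nM) placed on the area vasculosa.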

[2] = target: T1, Receptor-type tyrosine-protein kinase FLT3 (Homo sapiens, UniProt P36888); experiment: Inhibition of FLT3
T1 sequence (P36888 whole entry): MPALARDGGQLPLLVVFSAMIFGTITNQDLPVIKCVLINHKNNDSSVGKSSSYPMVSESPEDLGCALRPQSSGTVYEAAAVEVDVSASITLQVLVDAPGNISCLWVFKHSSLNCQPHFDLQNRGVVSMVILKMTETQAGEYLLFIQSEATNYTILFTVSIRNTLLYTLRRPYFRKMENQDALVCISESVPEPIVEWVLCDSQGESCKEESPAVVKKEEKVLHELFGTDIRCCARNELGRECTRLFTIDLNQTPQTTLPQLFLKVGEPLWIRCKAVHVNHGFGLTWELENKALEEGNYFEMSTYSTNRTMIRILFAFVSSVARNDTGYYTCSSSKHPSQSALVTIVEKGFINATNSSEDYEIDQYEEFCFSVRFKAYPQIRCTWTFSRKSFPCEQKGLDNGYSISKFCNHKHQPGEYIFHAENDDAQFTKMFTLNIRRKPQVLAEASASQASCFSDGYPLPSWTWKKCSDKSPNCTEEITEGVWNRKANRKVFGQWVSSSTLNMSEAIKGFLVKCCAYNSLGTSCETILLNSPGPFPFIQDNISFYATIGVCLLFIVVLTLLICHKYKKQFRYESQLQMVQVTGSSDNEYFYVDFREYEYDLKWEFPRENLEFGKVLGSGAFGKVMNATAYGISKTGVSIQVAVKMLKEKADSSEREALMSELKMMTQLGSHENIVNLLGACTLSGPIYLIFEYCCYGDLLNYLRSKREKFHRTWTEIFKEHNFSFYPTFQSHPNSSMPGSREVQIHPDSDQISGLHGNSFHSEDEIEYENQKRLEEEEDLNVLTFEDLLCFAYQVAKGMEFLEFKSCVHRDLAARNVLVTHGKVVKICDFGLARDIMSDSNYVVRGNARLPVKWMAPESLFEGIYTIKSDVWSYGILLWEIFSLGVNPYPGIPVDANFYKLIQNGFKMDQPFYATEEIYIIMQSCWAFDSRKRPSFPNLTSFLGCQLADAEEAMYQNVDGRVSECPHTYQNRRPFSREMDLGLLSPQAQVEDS
How it was run: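 Run as an outsourced kinase profiling service (Millipore IC50 Profiler), with the protocol referred to the provider. Gives IC50 values and residual activity at 10 μM test compound. Compounds tested in duplicate.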

HT-29 [3] = experiment: Cytotoxic activity against human HT-29 cells assessed as cell viability at 52 uM incubated for 3 days by MTT assay; assay type: functional; settings: HT-29, 72 h, read-out: Activity
How it was run: (§1)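 MTT viability: exponentially growing cells, 10 000 viable cells/well in RPMI plated overnight, then exposed to test compounds for 3 days (HT-29, Molm-14) or 5 days (Mkn-45) at 37 °C, 5% CO2. MTT added for 4 h, then SDS/HCl solubilization overnight and absorbance read at 562 nm. Viability is expressed relative to untreated cells (100%). Triplicate.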

HUVEC [4] = experiment: Induction of apoptosis in human HUVEC assessed as accumulation at subG1 phase at 2.6 uM incubated for 4 days by flow cytometry (reference value: 15.4 +/- 1.5%); assay type: functional
HUVEC [5] = experiment: Induction of apoptosis in human HUVEC assessed as accumulation at subG1 phase at 0.79 uM incubated for 4 days by flow cytometry (reference value: 15.4 +/- 1.5%); assay type: functional
HT-29 [6] = experiment: Cytotoxic activity against human HT-29 cells assessed as cell viability at 7.9 uM incubated for 3 days by MTT assay; assay type: functional; settings: HT-29, 72 h, read-out: Activity
How it was run: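 HT-29 cells in exponential growth were seeded at 10 000 viable cells per well in RPMI and left overnight. They were then exposed to compound for 3 days at 37 °C under 5% CO₂. MTT was added for 4 h, followed by overnight solubilisation in 10% SDS/0.01 M HCl and absorbance at 562 nm. Viability is expressed as % of untreated cells (100%), in triplicate.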

MKN-45 [7] = experiment: Cytotoxic activity against human MKN45 cells assessed as cell viability at 1 uM incubated for 5 days by MTT assay; assay type: functional; settings: MKN-45, 120 h, read-out: Activity; how it was run: as §1
[8] = target: Vascular endothelial growth factor receptor 2 (Homo sapiens, UniProt P35968); experiment: Inhibition of VEGFR2
Sequence of Vascular endothelial growth factor receptor 2 (P35968 whole entry): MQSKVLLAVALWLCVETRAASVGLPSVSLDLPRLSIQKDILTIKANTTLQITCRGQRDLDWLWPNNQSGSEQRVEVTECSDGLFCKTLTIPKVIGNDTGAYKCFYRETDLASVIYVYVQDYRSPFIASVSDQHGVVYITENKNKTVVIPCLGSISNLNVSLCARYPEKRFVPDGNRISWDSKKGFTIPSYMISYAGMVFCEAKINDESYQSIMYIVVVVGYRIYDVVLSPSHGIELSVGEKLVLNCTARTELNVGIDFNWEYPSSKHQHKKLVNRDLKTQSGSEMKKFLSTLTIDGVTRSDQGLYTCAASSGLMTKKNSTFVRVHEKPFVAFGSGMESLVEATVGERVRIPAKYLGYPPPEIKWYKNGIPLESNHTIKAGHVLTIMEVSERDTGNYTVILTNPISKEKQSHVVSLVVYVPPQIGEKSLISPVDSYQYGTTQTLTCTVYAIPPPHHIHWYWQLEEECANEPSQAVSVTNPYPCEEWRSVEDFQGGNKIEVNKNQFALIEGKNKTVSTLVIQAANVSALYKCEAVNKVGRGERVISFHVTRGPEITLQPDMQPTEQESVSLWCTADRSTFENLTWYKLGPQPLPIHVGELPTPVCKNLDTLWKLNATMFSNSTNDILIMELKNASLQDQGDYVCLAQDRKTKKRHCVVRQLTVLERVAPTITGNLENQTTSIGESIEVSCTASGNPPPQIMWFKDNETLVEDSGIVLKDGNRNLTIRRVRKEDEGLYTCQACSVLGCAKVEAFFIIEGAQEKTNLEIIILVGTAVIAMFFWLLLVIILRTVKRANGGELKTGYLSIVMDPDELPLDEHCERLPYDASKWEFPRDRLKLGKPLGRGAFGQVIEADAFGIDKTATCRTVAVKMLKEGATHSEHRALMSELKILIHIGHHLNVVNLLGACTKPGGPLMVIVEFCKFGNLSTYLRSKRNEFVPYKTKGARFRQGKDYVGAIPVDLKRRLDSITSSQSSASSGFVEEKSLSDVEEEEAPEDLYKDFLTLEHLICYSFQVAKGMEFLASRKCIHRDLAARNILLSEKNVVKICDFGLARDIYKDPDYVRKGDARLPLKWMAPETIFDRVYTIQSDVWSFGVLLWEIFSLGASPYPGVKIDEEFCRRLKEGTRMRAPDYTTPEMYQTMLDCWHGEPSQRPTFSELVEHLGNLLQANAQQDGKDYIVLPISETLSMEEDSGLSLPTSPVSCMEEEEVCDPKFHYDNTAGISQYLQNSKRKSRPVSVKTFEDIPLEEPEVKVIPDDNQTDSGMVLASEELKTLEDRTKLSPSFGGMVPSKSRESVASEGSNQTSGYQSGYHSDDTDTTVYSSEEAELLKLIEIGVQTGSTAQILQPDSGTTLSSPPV
How it was run: (§2)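 IC50 determined by a commercial kinase profiling service (Millipore IC50 Profiler); duplicate testing.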

MKN-45 [9] = experiment: Cytotoxic activity against human MKN45 cells assessed as cell viability at 10 uM incubated for 5 days by MTT assay; assay type: functional; settings: MKN-45, 120 h, read-out: Activity; how it was run: as §1
MKN-45 [10] = experiment: Cytotoxic activity against human MKN45 cells assessed as cell viability at 20 uM incubated for 5 days by MTT assay; assay type: functional; settings: MKN-45, 120 h, read-out: Activity; how it was run: as §1
HT-29 [11] = experiment: Cytotoxic activity against human HT-29 cells assessed as cell viability at 26 uM incubated for 3 days by MTT assay; assay type: functional; settings: HT-29, 72 h, read-out: Activity; how it was run: as §1
[12] = target: Glycogen synthase kinase-3 beta (Homo sapiens, UniProt P49841); experiment: Inhibition of GSK3beta; how it was run: as §2
Sequence of Glycogen synthase kinase-3 beta (P49841 whole entry): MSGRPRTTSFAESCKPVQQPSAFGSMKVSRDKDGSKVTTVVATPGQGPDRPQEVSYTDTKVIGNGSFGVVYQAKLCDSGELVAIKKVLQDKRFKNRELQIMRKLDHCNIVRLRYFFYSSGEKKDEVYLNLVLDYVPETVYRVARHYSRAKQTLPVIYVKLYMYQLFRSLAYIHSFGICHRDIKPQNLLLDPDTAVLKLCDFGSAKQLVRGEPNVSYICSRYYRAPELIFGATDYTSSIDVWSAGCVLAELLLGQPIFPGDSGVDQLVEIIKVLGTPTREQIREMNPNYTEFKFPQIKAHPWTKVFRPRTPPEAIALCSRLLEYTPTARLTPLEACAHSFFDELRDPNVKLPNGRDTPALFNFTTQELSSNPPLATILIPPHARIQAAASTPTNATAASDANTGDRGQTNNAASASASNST

MKN-45 [13] = experiment: Cytotoxic activity against human MKN45 cells assessed as cell viability at 0.5 uM incubated for 5 days by MTT assay; assay type: functional; settings: MKN-45, 120 h, read-out: Activity; how it was run: as §1
MKN-45 [14] = experiment: Induction of apoptosis in human MKN45 assessed as accumulation at subG1 phase at 20 uM incubated for 7 days by flow cytometry (reference value: 10.9 +/- 3.2%); assay type: functional
MKN-45 [15] = experiment: Induction of apoptosis in human MKN45 assessed as accumulation at subG1 phase at 10 uM incubated for 7 days by flow cytometry (reference value: 10.9 +/- 3.2%); assay type: functional
HT-29 [16] = experiment: Cytotoxic activity against human HT-29 cells assessed as cell viability at 2.6 uM incubated for 3 days by MTT assay; assay type: functional; settings: HT-29, 72 h, read-out: Activity; how it was run: as §1
MKN-45 [17] = experiment: Induction of apoptosis in human MKN45 assessed as accumulation at subG1 phase at 15 uM incubated for 7 days by flow cytometry (reference value: 10.9 +/- 3.2%); assay type: functional
MKN-45 [18] = experiment: Cytotoxic activity against human MKN45 cells assessed as cell viability at 50 uM incubated for 5 days by MTT assay; assay type: functional; settings: MKN-45, 120 h, read-out: Activity; how it was run: as §1
MKN-45 [19] = experiment: Induction of apoptosis in human MKN45 assessed as accumulation at subG1 phase at 1 uM incubated for 7 days by flow cytometry (reference value: 10.9 +/- 3.2%); assay type: functional
MKN-45 [20] = experiment: Induction of apoptosis in human MKN45 assessed as accumulation at subG1 phase at 5 uM incubated for 7 days by flow cytometry (reference value: 10.9 +/- 3.2%); assay type: functional
MKN-45 [21] = experiment: Cytotoxic activity against human MKN45 cells assessed as cell viability at 5 uM incubated for 5 days by MTT assay; assay type: functional; settings: MKN-45, 120 h, read-out: Activity; how it was run: as §1

Structure (SMILES): COc1ccccc1C1=C(c2c[nH]c3ncccc23)C(=O)NC1=O
- inhibition (INH) [1]: 30%

Structure (SMILES): COc1cc(C2=C(c3c[nH]c4cccnc34)C(=O)NC2=O)cc(OC)c1OC
- IC50 [2]: ≥ 1500 nM
- inhibition (INH) [1]: 10%
- viability at 52 µM (HT-29 [3]): 65.8%
- Activity (HUVEC [4]): 16.3%
- Activity (HUVEC [5]): 14.2%

Structure (SMILES): COc1cc(C2=C(c3c[nH]c4ccncc34)C(=O)NC2=O)cc(OC)c1OC
- IC50 [2]: ≥ 3000 nM
- viability at 7.9 µM (HT-29 [6]): 61.5%
- viability at 1 µM (MKN-45 [7]): 100%
- IC50 [8]: 590 nM
- viability at 10 µM (MKN-45 [9]): 98.6%
- viability at 20 µM (MKN-45 [10]): 89.4%
- inhibition (INH) [1]: 40%
- viability at 26 µM (HT-29 [11]): 56.5%
- IC50 [12]: 40 nM
- viability at 0.5 µM (MKN-45 [13]): 99.1%
- Activity (MKN-45 [14]): 31.6%
- Activity (MKN-45 [15]): 21.5%
- viability at 2.6 µM (HT-29 [16]): 90.8%
- Activity (MKN-45 [17]): 25.7%
- viability at 52 µM (HT-29 [3]): 47.4%
- Activity (HUVEC [4]): 46.3%
- viability at 50 µM (MKN-45 [18]): 82.5%
- Activity (MKN-45 [19]): 8.8%
- Activity (HUVEC [5]): 31.3%
- Activity (MKN-45 [20]): 15.7%
- viability at 5 µM (MKN-45 [21]): 99%
